The list is not random: actives were taken first. Their share in the collection is about 1.9%.
EBNA-1 inhibitor = EBNA-1 DNA-binding inhibitors, primary screen, biochemical, fluorescence polarization; AID 1950, 2009; 0.34% of 300,000 active; inhibition, % at 14.8 µM; in the data active = inhibition above about 28%
ZTA counter = ZTA (EBV) inhibition in EBNA-1 counter-screen | 0.15% of 320,000 active | P03206 | inhibition, % at 11 µM | ZTA-DNA binding, fluorescence polarization; in the data active = inhibition above about 33%
HCV NS3 hel inh = inhibitors of HCV NS3 helicase, primary screen, biochemical, Cy5 molecular beacon fluorescence. 0.56% of 290,000 active. AID 1800, 2009. NS3 helicase DNA unwinding. Hepatitis C virus NS3 helicase. inhibition, % at 10.9 µM;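 active = inhibition above the mean of all tested compounds plus 3 SD, set per campaign, cut at about 35% in these data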
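test system = hepatitis C virus NS3 helicase domain fragment enzyme | reagent = annealed dual-labelled DNA beacon duplex, ATP-started | times = 1 h at 25 °C | detection = Cy5 fluorescence, 0 and 60 min reads | read-out basis = percent inhibition from t60/t0 fluorescence ratio | control set = DMSO and thioflavine S | replication = one well per compound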
core dimer inh = inhibitors of HCV core protein dimerization, primary screen, biochemical, TR-FRET, high-throughput | TR-FRET GST/Flag-core106 dimerization, 1536-well | 0.33% of 300,000 active | inhibition, % at 5 µM | AID 1899, 2009;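 active = inhibition above the mean of all tested compounds plus 3 SD, set per screening campaign, cut at about 45% in these data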
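Test system: GST/Flag-tagged HCV core106 proteins; Medium: KF-containing HEPES buffer, pH 7.45, DTT, CHAPS, BSA; Times: compound-protein-antibody incubation 4 h at 22.5 °C; Detection: TR-FRET 671 and 617 nm emission; Benchmarks: wells lacking GST-core106 and wells with excess unlabelled core106.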
PP1 inh = PP1-alpha phosphatase inhibitors, primary screen, counter-screen for PP5 inhibitor project, biochemical, fluorescence, OMFP substrate, single point | Serine/threonine-protein phosphatase PP1-alpha catalytic subunit (Homo sapiens), P62136 | purified PP1alpha | AID 2235, 2010 | inhibition, % at 6.7 µM | 0.9% of 320,000 active;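 active = inhibition above the mean inhibition of all tested compounds plus 3 SD, computed separately for each screening campaign, cut at about 15% in these data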
Target sequence (P62136 whole entry, looked up): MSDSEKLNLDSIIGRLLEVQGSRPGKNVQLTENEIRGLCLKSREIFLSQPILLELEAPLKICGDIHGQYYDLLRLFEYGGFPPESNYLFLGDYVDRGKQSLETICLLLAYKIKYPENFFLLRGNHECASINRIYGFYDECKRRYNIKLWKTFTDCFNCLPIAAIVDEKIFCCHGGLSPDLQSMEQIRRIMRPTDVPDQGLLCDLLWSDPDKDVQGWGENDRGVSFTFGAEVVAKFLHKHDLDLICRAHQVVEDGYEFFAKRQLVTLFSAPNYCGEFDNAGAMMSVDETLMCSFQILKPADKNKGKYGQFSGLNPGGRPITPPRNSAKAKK
PP1 confirm = PP1 phosphatase inhibitors, confirmation, biochemical, fluorescence, OMFP substrate, triplicate; purified PP1alpha; shares compounds with PP1 inh; 52% of 1,900 active; inhibition, % at 6.7 µM;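 active = mean PP1 inhibition above a set limit taken from the earlier primary screen, cut at about 15% in these data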
PP5 inh counter = PP5 phosphatase inhibition by PP1 hits, confirmation, counter-screen for PP1 inhibitor project, biochemical, fluorescence, triplicate; shares compounds with PP1 inh; purified PP5c, OMFP fluorescence; inhibition, % at 6.7 µM; 4% of 1,900 active;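 active = mean PP5 inhibition over triplicate wells above about 9.5% taken from the earlier PP1 screen, limit read from the data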
Large screens that a line does not name were inactive (follow-up assays come after a bar, where shown).

CCN(Cc1ccccc1)S(=O)(=O)c1ccc(C(=O)Nc2nnc(-c3ccccc3OC)o2)cc1	PP1 inh 30 | PP1 confirm 30 | PP5 inh counter inactive
Cc1ccc(NC2c3ncccc3C(=O)N2Cc2cccs2)cc1 (stereo not given)	PP1 inh 23 | PP1 confirm 20 | PP5 inh counter inactive
CCCOc1cccc(C2C(C(=O)c3ccc(C)o3)=C(O)C(=O)N2CCN2CCOCC2)c1 (stereo not given)	none
COc1ccc(/C(C)=N\NC(=O)CSc2nnc(C)s2)cc1	PP1 inh 19 | PP1 confirm inactive | PP5 inh counter inactive
COc1cccc(/C=N/NC(=O)c2nc(-c3ccccc3)cc(-c3ccccc3)n2)c1O	none
COC/C=C/C1=CC2=CC(=O)C(C)(OC(=O)c3cnc4ccccc4n3)C(=O)C2=CN1Cc1ccc(OC)cc1 (stereo not given)	PP1 inh 18 (no result: HCV NS3 hel inh) | PP1 confirm inactive | PP5 inh counter 11
COC(=O)CCC(=O)OC1(C)C(=O)C2=CN(Cc3ccccc3)C(c3ccc(OC)cc3)=CC2=C(Br)C1=O (stereo not given)	PP1 inh 21 (no result: HCV NS3 hel inh) | PP1 confirm inactive | PP5 inh counter 28
C=CCOc1ccc(C(=O)Nc2ccccc2C(=O)NCc2cccnc2)cc1	none
O=C(Cc1csc(NC(=O)Nc2cccc(Cl)c2)n1)NC1CCCC1	PP1 inh 36 (no result: HCV NS3 hel inh) | PP1 confirm 42 | PP5 inh counter inactive
CCCc1[nH]n(-c2nc3ccccc3s2)c(=O)c1C=NCCN1CCOCC1	PP1 inh 20 | PP1 confirm inactive | PP5 inh counter inactive
O=C(Nc1cccc(-n2cnnn2)c1)c1cc(Cl)ccc1Cl	none
Nc1ncnc2oc(-c3ccco3)c(-c3ccco3)c12	core dimer inh 73, PP1 inh 25 | PP1 confirm 16 | PP5 inh counter inactive
CCCCN1C(=O)Cc2c1nc(N)c1c(N)nc(N(CCC)CCC)c(C#N)c21	PP1 inh 16 | PP1 confirm inactive | PP5 inh counter inactive
COC/C=C/C1=CC2=CC(=O)C(C)(OC(=O)c3cnc4ccccc4n3)C(=O)C2=CN1Cc1ccccc1 (stereo not given)	PP1 inh 23 (no result: HCV NS3 hel inh) | PP1 confirm inactive | PP5 inh counter 15
COc1cccc(C2C3=C(N=c4s/c(=C\c5ccc(OCC(=O)O)cc5)c(=O)n42)c2ccccc2CC3)c1 (stereo not given)	PP1 inh 23 | PP1 confirm inactive | PP5 inh counter inactive
COc1ccccc1NC(=O)c1ccc2c(c1)N(CC(=O)NC(C)C)C(=O)C(C)(C)O2	none
CC(C)C1Nc2ccc(C(=O)O)cc2C2C=CCC21 (stereo not given)	none
O=C(COc1ccc(-c2ccccc2)cc1)N/N=C/c1ccccc1Br	PP1 inh 18 | PP1 confirm inactive | PP5 inh counter inactive
C/C(=N/NS(=O)(=O)c1ccc(CC(C)C)cc1)c1ccncc1	none
COc1cc(NC(=O)c2cccnc2)c(OC)cc1NC(=O)c1ccc(Br)cc1	none
COc1ccc(OCC(=O)N(Cc2ccco2)C2CCS(=O)(=O)C2)cc1 (stereo not given)	none
COc1ccc(C(=O)NC2CCc3ccccc32)cc1OC1CCN(C(C)C)CC1 (stereo not given)	none
Cc1ccccc1CCN(C(=O)Cn1nnc2ccccc21)C(C(=O)NCC1CCCO1)c1nc2ccccc2n1C (stereo not given)	PP1 inh 18 | PP1 confirm 36 | PP5 inh counter inactive
O=C(CSc1nnc(-c2ccccc2O)o1)Oc1ccc(OCc2ccccc2)cc1	PP1 inh 24 | PP1 confirm 30 | PP5 inh counter inactive
C(=N\Nc1nc2ccccc2[nH]1)/c1ccccc1	none
O=C(O)C1C2CCC(O2)C1C(=O)Nc1ccc(Cl)cc1F (stereo not given)	PP1 inh 67 | PP1 confirm 26 | PP5 inh counter 34

Source: PubChem BioAssay (The Scripps Research Institute Molecular Screening Center)
